The results in this text go back to ChEMBL document CHEMBL1124492, “Folate analogues. 32. Synthesis and biological evaluation of 2-desamino-2-methyl-N10-propargyl-5,8-dideazafolic acid and related compounds” (J Med Chem, 1989).

The test system of experiment [1] is H35R0.3. The experiment is described as follows: Inhibition of growth of H35R cells. Particulars: Rattus norvegicus. It is filed as functional, cell-based, Homo sapiens.
Experiment [2] concerns Lacticaseibacillus casei. The experiment in a line: Inhibition of growth of Lactobacillus casei. The class given is functional, organism-based.
The subject of experiment [3] is Lymphoma cell line. The experiment in a line: Inhibition of growth of tumor cells, manca human lymphoma cells. The class given is functional, cell-based.
The test system of experiment [4] is Enterococcus faecium. The experiment in a line: Inhibition of growth of Staphylococcus faecium. The class given is functional, organism-based.
Experiment [5] is described as follows: Inhibition of growth of H35N cells. It is filed as functional, cell-based.
Experiment [6] can be described thus: Inhibition of growth of colon adenocarcinoma SW 480 cells. The class given is functional, cell-based. Particulars: Homo sapiens, SW480.
Experiment [7] concerns the target T1, Thymidylate synthase (Homo sapiens, UniProt P04818). The experiment in a line: Inhibition of purified human thymidylate synthase from a SV40-transformed human fibroblast cell line cloned in Escherichia coli.
Experiment [8] in a line: Inhibition of growth of H35FF cells. It is filed as functional, cell-based. An outline of the steps:
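The H35FF line was derived from H35 cells by growth in 25 μM (6RS)-5-formyltetrahydrofolate, held constant, with FdUR raised from 0.3 nM in 3-fold steps to 100 nM. This selection amplifies thymidylate synthase to about 70 times the H35N level.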

In experiment [9] the test system is H35R0.3. The experiment in a line: Inhibition of methotrexate (5 uM) transport in H35 hepatoma cell culture. It is filed as functional, cell-based. In outline:
(§1)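 Confluent H35 hepatoma monolayers were washed twice with Hanks BSS and held at 37 °C. [3H]methotrexate (5 μM, 5.5×10^5 dpm/nmol) was added with or without inhibitor, and uptake was taken at 4 min, within its linear range. Results are percent of the uninhibited control uptake, averaged from duplicate samples.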

The subject of experiment [10] is H35R0.3. The experiment is described as follows: Inhibition of methotrexate (5 uM) transport in H35 hepatoma cell culture and % uptake was reported in presence of inhibitor (6RS)-5-formyltetrahydrofolate (50 uM). The class given is functional, cell-based. In outline: as §1
Experiment [11] concerns the target Dihydrofolate reductase (Lactobacillus casei, UniProt P00381). The experiment is described as follows: Inhibition of dihydrofolate reductase in Lactobacillus casei. Details: species or system Lacticaseibacillus casei.
Experiment [12] deals with H35R0.3. The experiment in a line: Inhibition of (6RS)-5-formyltetrahydrofolate (2 uM) transport in H35 hepatoma cell culture. It is filed as functional, cell-based. In outline:
(§2)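 H35 hepatoma cells were grown to confluence, washed twice with Hanks BSS and incubated at 37 °C. [3H]-(6RS)-5-formyltetrahydrofolate (2 μM, 3.8×10^5 dpm/nmol) was added with or without inhibitor, and uptake was sampled at 10 min, within its linear range. Uptake is expressed as percent of the no-inhibitor control, as the mean of duplicate samples.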

The target of experiment [13] is Bifunctional purine biosynthesis protein ATIC (Homo sapiens, UniProt P31939). The experiment is described as follows: Inhibition of AICAR formyltransferase from extract of Manca human lymphoma cells. The class given is cell-based.
Chain of Bifunctional purine biosynthesis protein ATIC (P31939 whole entry): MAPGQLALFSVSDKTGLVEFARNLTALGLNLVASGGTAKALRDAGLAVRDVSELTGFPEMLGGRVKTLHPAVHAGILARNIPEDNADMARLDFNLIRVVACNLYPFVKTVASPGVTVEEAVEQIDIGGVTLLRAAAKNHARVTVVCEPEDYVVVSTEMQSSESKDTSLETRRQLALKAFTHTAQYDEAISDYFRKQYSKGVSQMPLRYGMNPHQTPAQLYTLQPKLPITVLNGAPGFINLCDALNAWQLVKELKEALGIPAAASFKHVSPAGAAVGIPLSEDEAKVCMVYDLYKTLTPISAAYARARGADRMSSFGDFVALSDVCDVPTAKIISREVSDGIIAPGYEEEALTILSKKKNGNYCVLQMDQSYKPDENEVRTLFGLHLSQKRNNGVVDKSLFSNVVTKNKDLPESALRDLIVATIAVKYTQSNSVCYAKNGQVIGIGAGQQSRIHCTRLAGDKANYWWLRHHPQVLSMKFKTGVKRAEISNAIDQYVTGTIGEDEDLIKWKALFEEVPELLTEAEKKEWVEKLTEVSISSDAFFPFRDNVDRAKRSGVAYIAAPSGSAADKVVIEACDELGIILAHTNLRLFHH
For experiment [14], the system named is H35R0.3. The experiment is described as follows: Inhibition of (6RS)-5-formyltetrahydrofolate (2 uM) transport in H35 hepatoma cell culture and % uptake was determined in presence of inhibitor methotrexate (50 uM). The class given is functional, cell-based. An outline of the steps: as §2
For experiment [15], the target named is T2, Dihydrofolate reductase (Homo sapiens, UniProt P00374).
T2 sequence (P00374 whole entry): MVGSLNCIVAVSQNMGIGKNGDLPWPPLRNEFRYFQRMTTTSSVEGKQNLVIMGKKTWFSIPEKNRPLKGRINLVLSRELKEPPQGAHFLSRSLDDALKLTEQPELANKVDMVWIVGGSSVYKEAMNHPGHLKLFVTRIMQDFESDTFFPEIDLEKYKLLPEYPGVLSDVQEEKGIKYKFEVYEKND
The experiment is described as follows: Inhibition of pure human dihydrofolate reductase (DHFR) from lymphoblastoid cells.

Experiment [16] has as its system H35R0.3. The experiment in a line: Inhibition of methotrexate (5 uM) transport in H35 hepatoma cell culture and % uptake was reported in presence of inhibitor DMPDDF (50 uM). The class given is functional, cell-based. In outline:
as §1

Experiment [17] deals with H35R0.3. The experiment is described as follows: Inhibition of methotrexate (5 uM) transport in H35 hepatoma cell culture and % uptake was reported in presence of inhibitor folic acid (50 uM). The class given is functional, cell-based. In outline:
as §1

For experiment [18], the system named is H35R0.3. The experiment in a line: Inhibition of (6RS)-5-formyltetrahydrofolate (2 uM) transport in H35 hepatoma cell culture and % uptake was determined in presence of inhibitor folic acid (50 uM). It is filed as functional, cell-based. In outline: as §2
For experiment [19], the target named is T1, Thymidylate synthase. The experiment in a line: Inhibition of pure human thymidylate synthase from extract of Manca human lymphoma cells. It is filed as cell-based.
For experiment [20], the target named is T3, Thymidylate synthase (Lactobacillus casei, UniProt P00469).
T3 sequence (P00469 whole entry): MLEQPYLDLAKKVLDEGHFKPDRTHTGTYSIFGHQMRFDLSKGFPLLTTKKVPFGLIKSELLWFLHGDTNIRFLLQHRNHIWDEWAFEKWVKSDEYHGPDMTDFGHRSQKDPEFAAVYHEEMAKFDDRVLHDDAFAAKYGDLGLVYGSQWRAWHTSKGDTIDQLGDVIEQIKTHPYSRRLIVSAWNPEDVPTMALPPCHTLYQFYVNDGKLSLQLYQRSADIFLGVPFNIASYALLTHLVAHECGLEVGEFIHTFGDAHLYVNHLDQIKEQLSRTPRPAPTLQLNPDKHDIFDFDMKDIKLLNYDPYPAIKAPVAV
The experiment is described as follows: Inhibition of thymidylate synthase in Lactobacillus casei. Details: species or system Lacticaseibacillus casei.

Experiment [21] has as its system H35R0.3. The experiment is described as follows: Inhibition of (6RS)-5-formyltetrahydrofolate (2 uM) transport in H35 hepatoma cell culture and % uptake was determined in presence of inhibitor aminopterin (50 uM). The class given is functional, cell-based. In outline:
as §2

Experiment [22] addresses T4, Trifunctional purine biosynthetic protein adenosine-3 (Homo sapiens, UniProt P22102).
T4 sequence (P22102 whole entry): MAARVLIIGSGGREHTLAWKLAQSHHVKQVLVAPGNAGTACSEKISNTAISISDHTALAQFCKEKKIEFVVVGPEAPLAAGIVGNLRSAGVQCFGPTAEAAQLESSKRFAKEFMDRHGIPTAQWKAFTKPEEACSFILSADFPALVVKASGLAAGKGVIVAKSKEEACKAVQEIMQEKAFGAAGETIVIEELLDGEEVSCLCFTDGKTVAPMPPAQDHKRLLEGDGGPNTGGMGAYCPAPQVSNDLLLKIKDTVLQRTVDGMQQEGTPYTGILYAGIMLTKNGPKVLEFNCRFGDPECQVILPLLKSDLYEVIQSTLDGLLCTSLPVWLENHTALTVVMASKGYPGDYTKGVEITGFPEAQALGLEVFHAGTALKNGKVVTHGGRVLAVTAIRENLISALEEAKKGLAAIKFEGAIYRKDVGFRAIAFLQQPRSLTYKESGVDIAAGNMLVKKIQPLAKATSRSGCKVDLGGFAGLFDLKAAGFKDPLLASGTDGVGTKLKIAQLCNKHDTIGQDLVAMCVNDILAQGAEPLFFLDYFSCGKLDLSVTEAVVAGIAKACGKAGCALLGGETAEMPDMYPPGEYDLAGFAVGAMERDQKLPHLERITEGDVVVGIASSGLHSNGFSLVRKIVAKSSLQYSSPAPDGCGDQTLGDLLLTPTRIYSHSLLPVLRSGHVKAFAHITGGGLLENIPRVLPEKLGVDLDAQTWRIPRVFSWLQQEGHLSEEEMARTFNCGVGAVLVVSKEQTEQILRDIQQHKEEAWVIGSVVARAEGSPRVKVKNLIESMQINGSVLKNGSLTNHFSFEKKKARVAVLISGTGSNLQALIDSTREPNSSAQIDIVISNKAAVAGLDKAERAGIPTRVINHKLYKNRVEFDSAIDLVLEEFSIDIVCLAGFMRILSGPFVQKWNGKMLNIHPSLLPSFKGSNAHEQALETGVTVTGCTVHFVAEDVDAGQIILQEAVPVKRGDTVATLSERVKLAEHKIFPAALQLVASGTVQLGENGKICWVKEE
The experiment is described as follows: Inhibition of GAR formyltransferase from extract of Manca human lymphoma cells. It is filed as cell-based.

Experiment [23] relates to H35R0.3. The experiment is described as follows: Inhibition of (6RS)-5-formyltetrahydrofolate (2 uM) transport in H35 hepatoma cell culture and % uptake was determined in presence of inhibitor PDDF (50 uM). The class given is functional, cell-based. In outline:
as §2

The test system of experiment [24] is H35R0.3. The experiment is described as follows: Inhibition of methotrexate (5 uM) transport in H35 hepatoma cell culture and % uptake was reported in presence of inhibitor PDDF (50 uM). It is filed as functional, cell-based. In outline: as §1
Experiment [25] concerns H35R0.3. The experiment is described as follows: Inhibition of (6RS)-5-formyltetrahydrofolate (2 uM) transport in H35 hepatoma cell cultured and % uptake was determined in presence of inhibitor (6RS)-5-formyltetrahydrofolate (50 uM). It is filed as functional, cell-based. An outline of the steps:
as §2

Experiment [26] deals with H35R0.3. The experiment in a line: Inhibition of methotrexate (5 uM) transport in H35 hepatoma cell culture and % uptake was reported in presence of inhibitor methotrexate (50 uM). It is filed as functional, cell-based. An outline of the steps: as §1
Experiment [27] concerns H35R0.3. The experiment in a line: Inhibition of methotrexate (5 uM) transport in H35 hepatoma cell culture and % uptake was reported in presence of inhibitor aminopterin (50 uM). It is filed as functional, cell-based. An outline of the steps:
as §1

For experiment [28], the system named is H35R0.3. The experiment is described as follows: Inhibition of (6RS)-5-formyltetrahydrofolate (2 uM) transport in H35 hepatoma cell culture and % uptake was determined in presence of inhibitor DMPDDF (50 uM). The class given is functional, cell-based. In outline: as §2

What is called IC50 is the point on the concentration scale where inhibition reaches its midpoint. Read a high IC50 as weaker potency.

T1 sequence (P04818 whole entry): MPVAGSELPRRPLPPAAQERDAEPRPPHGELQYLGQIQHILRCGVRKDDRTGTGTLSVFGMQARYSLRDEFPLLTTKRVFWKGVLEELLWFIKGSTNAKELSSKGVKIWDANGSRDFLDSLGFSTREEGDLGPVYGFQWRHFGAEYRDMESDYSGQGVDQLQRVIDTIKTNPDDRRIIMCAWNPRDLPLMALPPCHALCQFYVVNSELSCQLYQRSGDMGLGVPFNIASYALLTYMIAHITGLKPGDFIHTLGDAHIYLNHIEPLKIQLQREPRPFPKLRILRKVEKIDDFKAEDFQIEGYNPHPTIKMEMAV
Chain of Dihydrofolate reductase (Lactobacillus casei, UniProt P00381) (P00381 whole entry): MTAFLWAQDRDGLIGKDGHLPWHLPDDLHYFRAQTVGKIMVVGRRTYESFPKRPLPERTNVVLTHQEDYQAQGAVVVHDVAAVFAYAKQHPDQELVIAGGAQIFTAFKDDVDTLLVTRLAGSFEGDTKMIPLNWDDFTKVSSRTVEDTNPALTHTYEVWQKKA

For `C#CCN(Cc1ccc2[nH]c(N)nc(=O)c2c1)c1ccc(C(=O)NC(CCC(=O)O)C(=O)O)cc1` (centres undefined), the IC50 was 2000 nM in [1]; 0.4 nM in experiment [2]; 560 nM in experiment [3]; 0.13 nM in experiment [4]; 3600 nM in experiment [5].
As for `C#CCN(Cc1ccc2nc(C(F)(F)F)nc(O)c2c1)c1ccc(C(=O)NC(CCC(=O)O)C(=O)O)cc1` (centres undefined), the IC50 in [6] is over 100000 nM.
Consider `C#CCN(Cc1ccc2nc(C)n(C)c(=O)c2c1)c1ccc(C(=O)NC(CCC(=O)O)C(=O)O)cc1` (centres undefined), for which the results for the IC50 in experiment [7] and in experiment [6] were 11300 nM and over 100000 nM, respectively.
As to `CN(Cc1cnc2nc(N)nc(N)c2n1)c1ccc(C(=O)N[C@@H](CCC(=O)O)C(=O)O)cc1` [METHOTREXATE], the IC50 in experiment [1] was determined as 906 nM; in experiment [8], 10 nM; in experiment [5], 10 nM.
Take `C#CCN(Cc1ccc2nc(C)nc(O)c2c1)c1ccc(C(=O)NC(CCC(=O)O)C(=O)O)cc1` (centres undefined): the Uptake came out at 100% in [9]; 25% in experiment [10]; 100% in experiment [12]; 22% in experiment [14]; 25% in experiment [16]; 85% in experiment [17]. Besides, the Uptake in experiment [18] was determined as 83%; in [21] it was 11%; in [23] it was 90%; in [24], 100%; in experiment [25], 22%; in [26], 25%. For the same compound, the Uptake in [27] turned out to be 25%; in experiment [28] it was 8.5%. Also, the IC50 is 35000 nM in experiment [11]; 2240 nM in [1]; 22 nM in [2]; over 60000 nM in experiment [13]; over 30000 nM in experiment [15]; 60 nM in experiment [19]. In addition, the IC50 in [20] is 100 nM; in experiment [3], 13 nM; in experiment [7], 9.8 nM; in experiment [22], over 17000 nM; in experiment [4], 6 nM; in [8], 7280 nM. The IC50 stood at 50 nM in experiment [6] and 55 nM in experiment [5].
